This note sets out measurements from ChEMBL document CHEMBL5260822, “Structure-based design and synthesis of 2,4-diaminopyrimidines as EGFR L858R/T790M selective inhibitors for NSCLC” (Eur J Med Chem, 2017).

The source made the active and inactive calls. The calls are words filed in the database; no cut-off is given here.

The nature of data set [1]: Toxicity in BALB/c nude mouse xenografted with human NCI-H1975 cells harboring EGFR L858R/T790M mutant assessed as body weight loss at 15 to 30 mg/kg, po for 18 days. Format: organism-based. As to conditions: in vivo, 432 h, dose 15-30 mg/kg, time 18 day. The method in brief:
(§1)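 Female BALB/cA nu/nu mice were given 1 × 10^6 H1975 cells in 0.1 mL PBS subcutaneously in the right flank. At an average tumour volume of 100 mm3 (about 18 days post-implantation) they were randomised, n = 6 per group. Groups received 15 or 30 mg/kg/day for 18 consecutive days or vehicle. Mice were kept at constant room temperature, 12/12-h light/dark, with standard diet and water ad lib.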

The nature of data set [2]: Cmax in Sprague-Dawley rat at 1 mg/kg, iv and measured after 24 hrs by LC-MS/MS analysis. Format: ADME, organism-based. Also noted: dose 1 mg/kg, time 24 hrs, route iv. The note with it: in vivo.
Data set [3] can be described thus: AUC (0 to infinity) in Sprague-Dawley rat at 10 mg/kg, po and measured after 24 hrs by LC-MS/MS analysis. The class given is ADME, organism-based. Also noted: dose 10 mg/kg, time 24 hrs, route po. The note with it: in vivo. The method in brief: (§2)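 Male Sprague–Dawley rats (190–220 g) dosed by oral gavage at 10 mg/kg in 5% DMSO / 95% HP-β-CD aqueous solution (20%); iv reference arm at 1 mg/kg. Blood sampled at 0.25, 0.5, 1, 2, 4, 6, 8 and 24 h, centrifuged (8000 × g, 6 min), and plasma quantified by LC–MS/MS.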

In data set [4] the target is Receptor tyrosine-protein kinase erbB-4 (Homo sapiens) (UniProt Q15303). Description: Inhibition of ERBB4 (unknown origin) at 1000 nM by DiscoverX KINOMEscan assay relative to control; values are per cent of control.
The target in data set [5] is MAP kinase-interacting serine/threonine-protein kinase 2 (Homo sapiens) (UniProt Q9HBH9). Description: Inhibition of MKNK2 (unknown origin) at 1000 nM by DiscoverX KINOMEscan assay relative to control; values are per cent of control.
Chain of MAP kinase-interacting serine/threonine-protein kinase 2 (Homo sapiens) (Q9HBH9 whole entry, looked up): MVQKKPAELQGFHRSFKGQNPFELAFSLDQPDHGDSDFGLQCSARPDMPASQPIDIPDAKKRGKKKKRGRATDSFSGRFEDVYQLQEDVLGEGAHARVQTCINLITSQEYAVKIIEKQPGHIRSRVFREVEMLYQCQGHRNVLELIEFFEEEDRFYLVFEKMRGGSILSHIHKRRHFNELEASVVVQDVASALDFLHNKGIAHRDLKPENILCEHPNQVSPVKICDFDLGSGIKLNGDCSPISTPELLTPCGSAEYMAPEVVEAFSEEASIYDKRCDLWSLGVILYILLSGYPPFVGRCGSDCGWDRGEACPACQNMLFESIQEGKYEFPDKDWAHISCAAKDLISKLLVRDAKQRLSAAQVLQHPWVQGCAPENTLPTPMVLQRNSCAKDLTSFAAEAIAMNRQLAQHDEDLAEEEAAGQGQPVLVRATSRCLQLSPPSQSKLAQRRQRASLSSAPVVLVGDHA
Data set [6] in a line: Cmax in Sprague-Dawley rat at 10 mg/kg, po and measured after 24 hrs by LC-MS/MS analysis. The class given is ADME, organism-based. The arrangement: dose 10 mg/kg, time 24 hrs, route po. As to conditions: in vivo. The method in brief:
as §2

Data set [7] relates to NCI-H1975. Description: Antitumor activity against human NCI-H1975 cells harboring EGFR L858R/T790M mutant xenografted in BALB/c nude mouse assessed as tumor cell proliferation at 15 to 30 mg/kg, po for 18 days by Ki-67 staining based immunohistochemical analysis. Format: functional, organism-based. The note with it: dose 15-30 mg/kg, time 18.0 day. The method in brief: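 H1975 xenograft tumors from nude mice (n = 6/group, daily dosing 18 days) were harvested, fixed in 10% formalin, paraffin-embedded and cut into 5 µm sections. Sections deparaffinized and incubated with primary anti-Ki-67 antibody at room temperature; immunoreactivity visualized with DAB.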

Data set [8] has as its system Epidermal growth factor receptor (Homo sapiens), P00533 [L858R,T790M]. Description: Inhibition of EGFR phosphorylation in EGF-stimulated human NCI-H1975 cells harboring EGFR L858R/T790M double mutant at 0.1 to 100 nM and measured after 2 hrs by Western blot analysis. The class given is cell-based. The note with it: dose 0.1-100 nM. The method in brief: (§3)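 Cells treated with compound for 2 h, then stimulated with EGF for 15 min and lysed. Lysates cleared at 12,000 × g (10 min, 4 °C), protein measured by Bradford assay, and equal amounts run on 8% SDS-PAGE and blotted to nitrocellulose. Probed for p-EGFR (Y1068), EGFR, p-ERK (T202/Y204), ERK, with tubulin or GAPDH as loading controls.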

Data set [9] has as its target Epidermal growth factor receptor (Homo sapiens, UniProt P00533, L858R/T790M). Nature of the data set: Inhibition of EGFR L858R/T790M mutant (unknown origin) expressed in baculovirus expression system by ELISA.
Data set [10] deals with NCI-H1975. Nature of the data set: Antitumor activity against human NCI-H1975 cells harboring EGFR L858R/T790M mutant xenografted in BALB/c nude mouse assessed as tumor growth inhibition at 15 mg/kg, po for 18 days. Format: functional. The note with it: NCI-H1975, 432 h, time 18 day, read-out: TGI. The method in brief: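 H1975 cells (1 × 10^6 in 0.1 mL PBS) injected subcutaneously into the right flank of female nude mice. At mean tumor volume of about 100 mm3 (roughly 18 days), mice randomized, n = 6 per group, and dosed once daily for 18 days against a vehicle group. Tumor volume (0.5 × L × W²) measured every 2–3 days; tumors weighed at sacrifice. Data given as mean ± SEM.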

Data set [11] is described as follows: Clearance in Sprague-Dawley rat at 1 mg/kg, iv and measured after 24 hrs by LC-MS/MS analysis. The class given is ADME, organism-based. As to conditions: in vivo.
Data set [12] concerns the target Epidermal growth factor receptor (Homo sapiens, UniProt P00533). Nature of the data set: Inhibition of wild type EGFR (unknown origin) expressed in baculovirus expression system by ELISA.
Data set [13] is described as follows: AUC (0 to infinity) in Sprague-Dawley rat at 1 mg/kg, iv and measured after 24 hrs by LC-MS/MS analysis. Format: ADME, organism-based. Also noted: time 24 hrs, dose 1 mg/kg, route iv. As to conditions: in vivo.
Data set [14] in a line: Toxicity in BALB/c nude mouse xenografted with human NCI-H1975 cells harboring EGFR L858R/T790M mutant assessed as morphological changes in heart at 15 to 30 mg/kg, po for 18 days by hematoxylin and eosin staining based microscopic analysis. Format: organism-based. The note with it: in vivo, 432 h, dose 15-30 mg/kg, time 18 day. In outline: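 H1975 subcutaneous xenografts were grown in female BALB/cA nu/nu mice (n = 6 per group), dosed at 15 or 30 mg/kg/day for 18 days or with vehicle. At the end the mice were sacrificed. Heart, kidney and liver were harvested, processed and stained with hematoxylin and eosin for routine histological examination.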

For data set [15], the system named is NCI-H1975. Nature of the data set: Inhibition of Akt signalling in EGF-stimulated human NCI-H1975 cells harboring EGFR L858R/T790M double mutant assessed as […] at 0.1 to 100 nM and measured after 2 hrs by Western blot analysis. The class given is cell-based. The note with it: dose 0.1-100 nM.
Data set [16] concerns NCI-H1975. Description: Inhibition of Erk signalling in EGF-stimulated human NCI-H1975 cells harboring EGFR L858R/T790M double mutant assessed as decrease in p-ERK level at 0.1 to 100 nM and measured after 2 hrs by Western blot analysis. As to conditions: dose 0.1-100 nM. The class given is cell-based. The method in brief: as §3
Data set [17] can be described thus: Volume of distribution at steady state in Sprague-Dawley rat at 1 mg/kg, iv and measured after 24 hrs by LC-MS/MS analysis. Format: ADME, organism-based. The note with it: in vivo, read-out: Vdss.
Data set [18] relates to NCI-H1975. Nature of the data set: Antiproliferative activity against human NCI-H1975 cells harboring EGFR L858R/T790M double mutant assessed as inhibition of cell proliferation incubated for 72 hrs by sulforhodamine B colorimetric assay. Format: functional, cell-based. The note with it: NCI-H1975, 72 h.
Data set [19] can be described thus: Toxicity in BALB/c nude mouse xenografted with human NCI-H1975 cells harboring EGFR L858R/T790M mutant assessed as mortality at 15 to 30 mg/kg, po for 18 days. The class given is organism-based. The note with it: in vivo, 432 h, dose 15-30 mg/kg, time 18 day. The method in brief:
as §1

Data set [20] concerns the target Tyrosine-protein kinase JAK2 (Homo sapiens) (UniProt O60674). Description: Inhibition of JAK2 (unknown origin) at 1000 nM by DiscoverX KINOMEscan assay relative to control; values are per cent of control.
Data set [21] addresses Insulin receptor (Homo sapiens) (UniProt P06213). Description: Inhibition of INSR (unknown origin) at 1000 nM by DiscoverX KINOMEscan assay relative to control; values are per cent of control.

Chain of Tyrosine-protein kinase JAK2 (Homo sapiens) (O60674 whole entry): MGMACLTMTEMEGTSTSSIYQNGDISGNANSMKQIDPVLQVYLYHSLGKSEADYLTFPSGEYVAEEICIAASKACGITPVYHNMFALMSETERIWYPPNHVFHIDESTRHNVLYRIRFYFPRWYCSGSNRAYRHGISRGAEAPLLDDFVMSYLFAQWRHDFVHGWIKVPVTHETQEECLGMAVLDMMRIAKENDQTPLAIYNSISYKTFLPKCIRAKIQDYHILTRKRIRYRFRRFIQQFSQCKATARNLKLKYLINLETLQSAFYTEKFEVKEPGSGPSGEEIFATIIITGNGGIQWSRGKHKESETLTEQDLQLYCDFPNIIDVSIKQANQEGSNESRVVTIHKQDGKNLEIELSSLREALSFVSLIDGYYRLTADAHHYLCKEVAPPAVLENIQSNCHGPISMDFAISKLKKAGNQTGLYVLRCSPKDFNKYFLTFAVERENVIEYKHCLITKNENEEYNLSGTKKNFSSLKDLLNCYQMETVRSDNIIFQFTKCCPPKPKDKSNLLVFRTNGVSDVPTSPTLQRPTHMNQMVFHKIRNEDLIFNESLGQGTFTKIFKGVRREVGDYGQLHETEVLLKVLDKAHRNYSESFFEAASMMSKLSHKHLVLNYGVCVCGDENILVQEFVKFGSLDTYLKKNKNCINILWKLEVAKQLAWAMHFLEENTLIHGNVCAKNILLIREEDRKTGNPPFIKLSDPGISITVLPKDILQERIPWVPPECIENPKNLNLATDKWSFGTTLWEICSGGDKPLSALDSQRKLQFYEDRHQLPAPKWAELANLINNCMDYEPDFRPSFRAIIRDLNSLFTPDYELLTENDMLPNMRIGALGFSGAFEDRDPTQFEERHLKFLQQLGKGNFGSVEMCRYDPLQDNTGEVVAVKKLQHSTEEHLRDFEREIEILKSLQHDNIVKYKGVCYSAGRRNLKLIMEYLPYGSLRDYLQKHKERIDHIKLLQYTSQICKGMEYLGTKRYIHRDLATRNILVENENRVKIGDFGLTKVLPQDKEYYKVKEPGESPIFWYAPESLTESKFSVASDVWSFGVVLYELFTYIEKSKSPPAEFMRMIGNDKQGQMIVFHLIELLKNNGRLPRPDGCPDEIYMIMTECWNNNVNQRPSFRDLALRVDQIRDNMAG
Chain of Epidermal growth factor receptor (Homo sapiens, UniProt P00533, L858R/T790M) (P00533 25-1210 T790M/L858R limits assumed): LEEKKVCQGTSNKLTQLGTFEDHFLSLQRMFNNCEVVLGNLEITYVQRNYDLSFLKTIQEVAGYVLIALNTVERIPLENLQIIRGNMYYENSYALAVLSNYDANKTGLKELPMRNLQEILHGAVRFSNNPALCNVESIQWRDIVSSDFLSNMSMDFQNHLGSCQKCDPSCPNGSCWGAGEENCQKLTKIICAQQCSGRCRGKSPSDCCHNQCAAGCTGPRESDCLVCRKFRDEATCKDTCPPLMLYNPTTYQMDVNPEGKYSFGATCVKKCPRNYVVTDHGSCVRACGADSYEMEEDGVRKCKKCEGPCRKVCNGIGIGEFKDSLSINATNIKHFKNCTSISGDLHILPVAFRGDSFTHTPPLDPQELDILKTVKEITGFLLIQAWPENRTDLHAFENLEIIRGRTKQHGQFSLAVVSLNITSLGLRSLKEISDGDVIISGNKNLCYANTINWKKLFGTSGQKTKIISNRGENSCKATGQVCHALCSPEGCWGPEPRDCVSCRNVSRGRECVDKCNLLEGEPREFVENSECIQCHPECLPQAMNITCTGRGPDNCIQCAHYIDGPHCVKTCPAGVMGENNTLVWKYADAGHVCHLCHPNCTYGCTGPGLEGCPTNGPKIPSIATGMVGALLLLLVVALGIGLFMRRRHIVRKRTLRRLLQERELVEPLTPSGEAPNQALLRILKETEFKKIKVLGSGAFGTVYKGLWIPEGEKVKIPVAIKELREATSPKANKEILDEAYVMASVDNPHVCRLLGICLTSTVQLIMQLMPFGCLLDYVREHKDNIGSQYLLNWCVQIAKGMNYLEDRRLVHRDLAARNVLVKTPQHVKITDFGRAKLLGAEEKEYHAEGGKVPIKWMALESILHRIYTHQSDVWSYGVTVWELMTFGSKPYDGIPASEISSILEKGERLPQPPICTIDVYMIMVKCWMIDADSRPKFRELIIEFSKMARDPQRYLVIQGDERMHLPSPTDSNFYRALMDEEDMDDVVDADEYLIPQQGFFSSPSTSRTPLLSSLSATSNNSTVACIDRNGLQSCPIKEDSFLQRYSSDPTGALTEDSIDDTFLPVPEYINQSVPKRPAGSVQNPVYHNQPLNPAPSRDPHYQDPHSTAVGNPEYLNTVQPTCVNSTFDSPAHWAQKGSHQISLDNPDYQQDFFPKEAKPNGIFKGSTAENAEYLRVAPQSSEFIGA
Chain of Insulin receptor (Homo sapiens) (P06213 28-758 limits assumed): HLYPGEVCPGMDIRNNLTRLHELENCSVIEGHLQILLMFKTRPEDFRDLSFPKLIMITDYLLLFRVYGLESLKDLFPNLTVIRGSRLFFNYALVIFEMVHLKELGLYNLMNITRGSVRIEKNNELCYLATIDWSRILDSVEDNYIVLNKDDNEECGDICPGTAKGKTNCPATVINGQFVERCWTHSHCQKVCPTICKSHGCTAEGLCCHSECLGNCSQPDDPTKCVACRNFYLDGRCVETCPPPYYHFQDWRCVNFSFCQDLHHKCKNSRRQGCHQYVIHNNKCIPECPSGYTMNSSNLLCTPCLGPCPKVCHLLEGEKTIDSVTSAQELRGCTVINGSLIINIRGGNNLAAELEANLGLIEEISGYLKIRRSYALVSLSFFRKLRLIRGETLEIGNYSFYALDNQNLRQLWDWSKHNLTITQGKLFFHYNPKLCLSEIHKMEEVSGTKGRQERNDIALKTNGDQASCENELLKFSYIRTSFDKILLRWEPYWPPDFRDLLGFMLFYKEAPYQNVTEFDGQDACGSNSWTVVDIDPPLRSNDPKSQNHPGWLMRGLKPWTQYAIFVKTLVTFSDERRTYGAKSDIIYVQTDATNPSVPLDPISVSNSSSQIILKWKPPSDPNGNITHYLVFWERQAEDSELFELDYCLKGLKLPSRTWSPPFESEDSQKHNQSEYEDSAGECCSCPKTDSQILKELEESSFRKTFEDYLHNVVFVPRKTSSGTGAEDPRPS
Chain of Insulin receptor (Homo sapiens) (P06213 763-1382 limits assumed): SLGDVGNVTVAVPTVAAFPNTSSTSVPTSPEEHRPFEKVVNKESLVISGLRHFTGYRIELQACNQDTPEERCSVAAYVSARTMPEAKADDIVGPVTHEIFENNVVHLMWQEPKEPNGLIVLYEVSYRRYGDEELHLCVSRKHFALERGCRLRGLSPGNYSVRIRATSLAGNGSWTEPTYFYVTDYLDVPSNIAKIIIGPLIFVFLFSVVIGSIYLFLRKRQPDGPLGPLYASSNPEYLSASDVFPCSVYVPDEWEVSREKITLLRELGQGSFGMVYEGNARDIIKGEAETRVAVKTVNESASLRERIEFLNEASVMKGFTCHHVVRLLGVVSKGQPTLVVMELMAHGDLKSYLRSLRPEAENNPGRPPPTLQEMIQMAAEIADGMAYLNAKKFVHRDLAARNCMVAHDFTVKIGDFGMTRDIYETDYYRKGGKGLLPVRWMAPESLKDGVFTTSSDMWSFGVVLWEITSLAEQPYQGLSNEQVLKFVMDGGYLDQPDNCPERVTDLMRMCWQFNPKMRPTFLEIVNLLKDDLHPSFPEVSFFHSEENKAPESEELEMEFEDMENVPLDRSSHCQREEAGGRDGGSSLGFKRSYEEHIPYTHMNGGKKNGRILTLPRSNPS

`C=CC(=O)Nc1cc(Nc2ncc(Br)c(Nc3ccc4ccn(C)c4c3)n2)c(OC)cc1N1CCN(C)CC1`: the Activity entry in data set [1], in [14] and in data set [19] was “Non-Toxic” each time. In addition, the peak concentration (Cmax) in [2] is 235 ng/mL; in [6] it was 636 ng/mL. For the same compound, the AUC in [3] was determined as 52.3 ng·h/mL; in data set [13], 515 ng·h/mL. The residual activity in data set [4], in [5], in data set [20] and in [21] was < 10% throughout. For the same compound, the result with NCI-H1975 [7] was Active. Moreover, the inhibition result (in data set [8]; in the data set with NCI-H1975 [15]; in the data set on NCI-H1975 [16]) was “Dose-Dependent Effect” in each case. For the same compound, the IC50 in data set [9] stood at 4.1 nM; in [12], 280 nM; in the data set with NCI-H1975 [18], 184 nM. For the same compound, in the data set with NCI-H1975 [10], the inhibition in vivo at 15 mg/kg is 62%. The compound further had a clearance in data set [11] of 32.6 mL/min/kg. Also, in data set [17], the Vd was determined as 6.56 L/kg.
